Measured values reported in ChEMBL document CHEMBL1155597, “Activity of extracts and isolated naphthoquinones from Kigelia pinnata against Plasmodium falciparum” (J Nat Prod, 2000).

How the values were obtained:
[1] = system: Plasmodium falciparum; assay: Antimalarial activity after 48 hrs against chloroquine-sensitive Plasmodium falciparum T9-96 by LDH reporter assay; assay type: functional, organism-based; settings: T9-96, 48 h
Summary of the method: (§1)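 Asexual cultures kept in 5% A+ human red cells in RPMI 1640 with HEPES, glucose, NaHCO3, hypoxanthine, gentamycin and 10% A+ human serum under 1% O2/3% CO2/96% N2 at 37 °C. Ring-stage blood (1% parasitemia, 2% hematocrit) exposed 48 h to compounds at 50 µg/mL to 1.63 ng/mL final (2-fold). Modified LDH read-out: Malstat, then NBT/phenazine ethosulfate, absorbance at 650 nm. Tested twice in triplicate; IC50 ± SD.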

[2] = system: KB; assay: Cytotoxicity against human KB cells after 48 hrs by MTT assay; assay type: functional; settings: read-out: ED50 (the source's name)
Summary of the method: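 KB human oral epidermal carcinoma cells in DMEM glutamax-1 + 10% HIFCS, 37 °C, 5% CO2. Log-phase cells seeded at 25 000/well and left 24 h to attach. Compounds added from DMSO (≤0.5% final), 200 to 0.064 μg/mL in 5-fold series, triplicate. After 48 h, MTT added for 4 h, formazan dissolved in DMSO, A540 blank-subtracted. Growth expressed as % of untreated control.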

[3] = Selectivity ratio of ED50 for KB cells to IC50 for Plasmodium falciparum T9-96; assay type: ADME, cell-based; settings: human, KB cells (cytotoxicity) versus Plasmodium falciparum T9-96
Summary of the method: (§2)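 Ratio of KB ED50 to P. falciparum IC50. KB ED50 comes from the 48 h MTT assay. Parasite IC50 comes from a 48 h modified lactate dehydrogenase assay on ring-stage cultures (1% parasitemia, 2% hematocrit, A+ human RBC), 37 °C, 1% O2/3% CO2/96% N2. Compounds tested at 50 μg/mL to 1.63 ng/mL in 2-fold dilutions, twice in triplicate, with NBT/PES read at 650 nm.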

[4] = system: Plasmodium falciparum; assay: Antimalarial activity after 48 hrs against chloroquine-resistant Plasmodium falciparum K1 by LDH reporter assay; assay type: functional, organism-based; settings: K1, 48 h; summary of the method: as §1
[5] = Selectivity ratio of ED50 for KB cells to IC50 for Plasmodium falciparum K1; assay type: ADME, cell-based; settings: human, KB cells (cytotoxicity) versus Plasmodium falciparum K1; summary of the method: as §2

`CC1=C2C=C3C(=O)c4ccc(O)cc4C(=O)C3(O)C(C)=C2CC1` (stereo unspecified) [KIGELINOL] showed an IC50 [1] of 15.2 µM, an EC50 [2] of 148 µM and a selectivity ratio [3] of 9.74. The IC50 [4] was 16.7 µM and the selectivity ratio [5] was 8.88.

`CC(O)c1cc2c(o1)C(=O)c1ccccc1C2=O` (stereo unspecified) showed an IC50 [1] of 0.718 µM, an EC50 [2] of 3.9 µM and a selectivity ratio [3] of 5.4. For the same compound, the IC50 [4] was 0.627 µM and the selectivity ratio [5] was 6.18.

Work on `CCN(CC)CCCC(C)Nc1ccnc2cc(Cl)ccc12` (stereo unspecified) [CHLOROQUINE PHOSPHATE] yielded an EC50 [2] of 43.9 µM.

`CC1=C2C=C3C(=O)c4cc(O)ccc4C(=O)C3(O)C(C)=C2CC1` (stereo unspecified) [ISOKIGELINOL] gave an IC50 [1] of 11.9 µM, an EC50 [2] of 167 µM and a selectivity ratio [3] of 14. For the same compound, the IC50 [4] was 15.2 µM and the selectivity ratio [5] was 12.7.

Work on `C[C@]12CC[C@@H]3[C@H]1C=C1C(=O)c4cc(O)ccc4C(=O)[C@@]1(O2)[C@]3(C)C=O` [ISOPINNATAL] yielded an IC50 [1] of 1.55 µM, an EC50 [2] of 14.8 µM and a selectivity ratio [3] of 9.54. For the same compound, the IC50 [4] was 0.763 µM and the selectivity ratio [5] was 19.4.
